According to ChEMBL document CHEMBL3739417, “Synthesis and biological evaluation of novel 4,5-disubstituted 2H-1,2,3-triazoles as cis-constrained analogues of combretastatin A-4” (2015):

How the values were obtained:
Format in all cases: functional
[1] = Growth inhibition of human DU145 cells after 48 hrs by sulforhodamine B assay; conditions: DU-145, 48 h
Method in brief: (§1)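 NCI-60 panel screen by SRB assay (Rubinstein method). Percentage growth taken from optical density of SRB colour, read before and 48 hrs after exposure to compound or vehicle control. All analogues first screened at 10^-5 M. Analogues giving 60% growth inhibition at that level in at least eight lines then went to a five-concentration dose-response study.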

[2] = Growth inhibition of human LOXIMVI cells after 48 hrs by sulforhodamine B assay; conditions: LOX IMVI; method in brief: as §1
[3] = Growth inhibition of human PC3 cells after 48 hrs by sulforhodamine B assay; conditions: PC-3, 48 h; method in brief: as §1
[4] = Growth inhibition of human SF268 cells after 48 hrs by sulforhodamine B assay; conditions: SF-268, 48 h; method in brief: as §1
786-0 = experiment: Growth inhibition of human 786-0 cells after 48 hrs by sulforhodamine B assay; conditions: 786-0, 48 h; method in brief: as §1
[5] = Growth inhibition of human RPMI8226 cells after 48 hrs by sulforhodamine B assay; conditions: RPMI-8226, 48 h; method in brief: as §1
MDA-MB-435 = experiment: Growth inhibition of human MDA-MB-435 cells after 48 hrs by sulforhodamine B assay; conditions: MDA-MB-435, 48 h
Method in brief: (§2)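 NCI-60 sulforhodamine B screen. Compounds were first tested at a single dose of 10⁻⁵ M; hits, defined as ≥60% growth inhibition in at least eight lines, went on to a five-concentration dose–response. SRB optical density was read before and 48 h after exposure to compound or vehicle. Percentage growth was calculated from OD.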

[6] = Growth inhibition of human HOP62 cells after 48 hrs by sulforhodamine B assay; conditions: HOP-62, 48 h; method in brief: as §1
SK-MEL-2 = experiment: Growth inhibition of human SK-MEL-2 cells after 48 hrs by sulforhodamine B assay; conditions: SK-MEL-2, 48 h; method in brief: as §1
[7] = Growth inhibition of human NCI-ADR-RES cells after 48 hrs by sulforhodamine B assay; method in brief: as §1
KM12 = experiment: Growth inhibition of human KM12 cells after 48 hrs by sulforhodamine B assay; conditions: KM12, 48 h; method in brief: as §1
NCI-H460 = experiment: Growth inhibition of human NCI-H460 cells after 48 hrs by sulforhodamine B assay; conditions: NCI-H460, 48 h; method in brief: as §1
NCI-H23 = experiment: Growth inhibition of human NCI-H23 cells after 48 hrs by sulforhodamine B assay; conditions: NCI-H23, 48 h; method in brief: as §1
[8] = Growth inhibition of human SF295 cells after 48 hrs by sulforhodamine B assay; conditions: SF-295, 48 h; method in brief: as §1
[9] = Growth inhibition of human OVCAR3 cells after 48 hrs by sulforhodamine B assay; conditions: OVCAR-3, 48 h; method in brief: as §2
CAKI-1 = experiment: Growth inhibition of human CAKI-1 cells after 48 hrs by sulforhodamine B assay; conditions: CAKI-1, 48 h; method in brief: as §1
[10] = Growth inhibition of human SKOV3 cells after 48 hrs by sulforhodamine B assay; conditions: SK-OV-3, 48 h; method in brief: as §1
[11] = Growth inhibition of human MOLT4 cells after 48 hrs by sulforhodamine B assay; conditions: MOLT-4, 48 h; method in brief: as §1
K562 = experiment: Growth inhibition of human K562 cells after 48 hrs by sulforhodamine B assay; conditions: K562, 48 h; method in brief: as §1
[12] = Growth inhibition of human HCT15 cells after 48 hrs by sulforhodamine B assay; conditions: HCT-15, 48 h; method in brief: as §1
HT-29 = experiment: Growth inhibition of human HT-29 cells after 48 hrs by sulforhodamine B assay; conditions: HT-29, 48 h; method in brief: as §1
MDA-MB-468 = experiment: Growth inhibition of human MDA-MB-468 cells after 48 hrs by sulforhodamine B assay; conditions: MDA-MB-468, 48 h; method in brief: as §1
U-251 = experiment: Growth inhibition of human U251 cells after 48 hrs by sulforhodamine B assay; conditions: U-251, 48 h; method in brief: as §1
[13] = Growth inhibition of human SNB75 cells after 48 hrs by sulforhodamine B assay; conditions: SNB-75, 48 h; method in brief: as §1
A549 = experiment: Growth inhibition of human A549/ATCC cells after 48 hrs by sulforhodamine B assay; conditions: A549, 48 h; method in brief: as §1
[14] = Growth inhibition of human HCC2998 cells after 48 hrs by sulforhodamine B assay; conditions: HCC 2998, 48 h; method in brief: as §1
[15] = Growth inhibition of human HL-60(TB) cells after 48 hrs by sulforhodamine B assay; conditions: HL-60, 48 h; method in brief: as §1
ACHN = experiment: Growth inhibition of human ACHN cells after 48 hrs by sulforhodamine B assay; method in brief: as §1
MDA-MB-231 = experiment: Growth inhibition of human MDA-MB-231 cells after 48 hrs by sulforhodamine B assay; conditions: MDA-MB-231, 48 h; method in brief: as §1
[16] = Growth inhibition of human SW620 cells after 48 hrs by sulforhodamine B assay; conditions: SW-620, 48 h; method in brief: as §1
MCF7 = experiment: Growth inhibition of human MCF7 cells after 48 hrs by sulforhodamine B assay; conditions: MCF7, 48 h; method in brief: as §1
A498 = experiment: Growth inhibition of human A498 cells after 48 hrs by sulforhodamine B assay; conditions: A498, 48 h; method in brief: as §2
SK-MEL-5 = experiment: Growth inhibition of human SK-MEL-5 cells after 48 hrs by sulforhodamine B assay; conditions: SK-MEL-5, 48 h; method in brief: as §1
[17] = Growth inhibition of human COLO205 cells after 48 hrs by sulforhodamine B assay; conditions: COLO 205, 48 h; method in brief: as §1
CCRF-CEM = experiment: Growth inhibition of human CCRF-CEM cells after 48 hrs by sulforhodamine B assay; method in brief: as §1
[18] = Growth inhibition of human UO31 cells after 48 hrs by sulforhodamine B assay; conditions: UO-31, 48 h; method in brief: as §1
[19] = Growth inhibition of human HOP92 cells after 48 hrs by sulforhodamine B assay; conditions: HOP-92, 48 h; method in brief: as §1
[20] = read-out: LD50 (the source's name)

Work on Clc1ccc(-c2n[nH]nc2-c2ccccn2)c(Cl)c1 yielded a GI50 [1] of 1410 nM, a CC50 [1, 20] greater than 100 µM and a GI50 [2] of 4.83 µM. For the same molecule, the CC50 [2, 20] was greater than 100 µM, the GI50 [3] was 4.5 µM and the CC50 [3, 20] was greater than 100 µM. The GI50 [4] was 7.36 µM, the CC50 [4, 20] was greater than 100 µM and the GI50 (786-0) was 2750 nM. For the same molecule, the LC50 (concentration killing 50% of cells) (786-0; read-out: LD50) was greater than 100 µM, the GI50 [5] was 10.7 µM and the CC50 [5, 20] was greater than 100 µM. It also gave a GI50 (MDA-MB-435) of 2200 nM, an LC50 (concentration killing 50% of cells) (MDA-MB-435; read-out: LD50) greater than 100 µM and a GI50 [6] of 5.32 µM. For the same molecule, the LC50 (concentration killing 50% of cells) ([6]; read-out: LD50) was greater than 100 µM, the GI50 (SK-MEL-2) was 6.52 µM and the CC50 (SK-MEL-2; [20]) was greater than 100 µM. For the same molecule, the GI50 [7] was 3.92 µM, the CC50 [7, 20] was greater than 100 µM and the GI50 (KM12) was 6.87 µM. For the same molecule, the LC50 (concentration killing 50% of cells) (KM12; read-out: LD50) was greater than 100 µM, the GI50 (NCI-H460) was 3.67 µM and the CC50 (NCI-H460; [20]) was greater than 100 µM. It also gave a GI50 (NCI-H23) of 9.13 µM, an LC50 (concentration giving 50% cell kill) (NCI-H23; read-out: LD50) greater than 100 µM and a GI50 [8] of 3.01 µM. For the same molecule, the CC50 [8, 20] was greater than 100 µM, the GI50 [9] was 3.38 µM and the LC50 (concentration giving 50% net cell kill) ([9]; read-out: LD50) was greater than 100 µM. The GI50 (CAKI-1) was 8.42 µM, the CC50 (CAKI-1; [20]) was greater than 100 µM and the GI50 [10] was 2720 nM. It also gave an LC50 (concentration killing 50% of cells) ([10]; read-out: LD50) greater than 100 µM, a GI50 [11] of 4.23 µM and a CC50 [11, 20] greater than 100 µM. It also gave a GI50 (K562) of 5.5 µM, a CC50 (K562; [20]) greater than 100 µM and a GI50 [12] of 2930 nM. It also gave a CC50 [12, 20] greater than 100 µM, a GI50 (HT-29) of 4.56 µM and an LC50 (concentration killing 50% of cells) (HT-29; read-out: LD50) greater than 100 µM. The GI50 (MDA-MB-468) was 3.2 µM, the CC50 (MDA-MB-468; [20]) was greater than 100 µM and the GI50 (U-251) was 5.35 µM. For the same molecule, the CC50 (U-251; [20]) was greater than 100 µM, the GI50 [13] was 1580 nM and the CC50 [13, 20] was greater than 100 µM. The GI50 (A549) was 4.85 µM, the CC50 (A549; [20]) was greater than 100 µM and the GI50 [14] was 9.16 µM. For the same molecule, the CC50 [14, 20] was greater than 100 µM, the GI50 [15] was 5.75 µM and the CC50 [15, 20] was greater than 100 µM. It also gave a GI50 (ACHN) of 1750 nM, a CC50 (ACHN; [20]) greater than 100 µM and a GI50 (MDA-MB-231) of 5.89 µM. The CC50 (MDA-MB-231; [20]) was greater than 100 µM, the GI50 [16] was 4.4 µM and the LD50 (concentration killing 50% of cells) [16] was greater than 100 µM. For the same molecule, the GI50 (MCF7) was 2580 nM, the CC50 (MCF7; [20]) was greater than 100 µM and the GI50 (A498) was 3.18 µM. For the same molecule, the LC50 (50% net cell kill) (A498; read-out: LD50) was greater than 100 µM, the GI50 (SK-MEL-5) was 7.89 µM and the CC50 (SK-MEL-5; [20]) was greater than 100 µM. It also gave a GI50 [17] of 2890 nM, a CC50 [17, 20] greater than 100 µM and a GI50 (CCRF-CEM) of 3.38 µM. For the same molecule, the LC50 (concentration killing 50% of cells) (CCRF-CEM; read-out: LD50) was greater than 100 µM, the GI50 [18] was 6.84 µM and the LC50 (concentration killing 50% of cells) ([18]; read-out: LD50) was greater than 100 µM. For the same molecule, the GI50 [19] was 3.28 µM and the CC50 [19, 20] was greater than 100 µM.
